The values that follow come from ChEMBL document CHEMBL4342496, “Design, Synthesis, Dynamic Docking, Biochemical Characterization, and in Vivo Pharmacokinetics Studies of Novel Topoisomerase II Poisons with Promising Antiproliferative Activity” (J Med Chem, 2020).

Active and inactive are the calls of the source. The calls are words filed in the database; no cut-off is given here.

Data set [1] has as its target T1, DNA topoisomerase 2-alpha (Homo sapiens, UniProt P11388). Kind of data set: Poison activity at human topo2alpha assessed as induction of accumulation of topo-2/DNA cleavage complex formation at 200 uM using […] plasmid incubated for 6 mins by SYBR safe DNA stain based cleavage complex formation assay. In short, it runs like this: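 Test compound at 200 μM was incubated with 1 U topoisomerase II and 500 ng […] plasmid for 6 min at 37 °C, with 1% DMSO final; vehicle and no-enzyme lanes served as controls. Products were run on a 1% agarose gel with SYBR Safe stain. The band intensity of linear DNA (form III) was quantified and normalized.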

The nature of data set [2]: Half life in mouse plasma. It counts as ADME, cell-free.
A short description of data set [3]: Half life in mouse liver microsomes. It counts as ADME, Microsome. In general terms: Liver microsomes are a subcellular fraction often used to study metabolism.
The nature of data set [4]: Kinetic solubility in neutral buffer. The class given is physicochemical. In short, it runs like this:
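Kinetic solubility measured in aqueous buffer at pH 7.4.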

Data set [5] is described as follows: Plasma concentration in mouse at 10 mg/kg, po after 6 hrs. The class given is ADME, organism-based. In short, it runs like this: (§1)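 Mice dosed orally at 10 mg/kg, with n = 3 animals per time point. Plasma concentration was followed over time, with sampling to at least 6 h.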
A short description of data set [6]: Plasma concentration in mouse at 10 mg/kg, po after 1 hr. It counts as ADME, organism-based. In short, it runs like this:
as §1

The target of data set [7] is T1, DNA topoisomerase 2-alpha. Kind of data set: Inhibition of human topo2alpha by plasmid relaxation assay.

T1 sequence (P11388 whole entry): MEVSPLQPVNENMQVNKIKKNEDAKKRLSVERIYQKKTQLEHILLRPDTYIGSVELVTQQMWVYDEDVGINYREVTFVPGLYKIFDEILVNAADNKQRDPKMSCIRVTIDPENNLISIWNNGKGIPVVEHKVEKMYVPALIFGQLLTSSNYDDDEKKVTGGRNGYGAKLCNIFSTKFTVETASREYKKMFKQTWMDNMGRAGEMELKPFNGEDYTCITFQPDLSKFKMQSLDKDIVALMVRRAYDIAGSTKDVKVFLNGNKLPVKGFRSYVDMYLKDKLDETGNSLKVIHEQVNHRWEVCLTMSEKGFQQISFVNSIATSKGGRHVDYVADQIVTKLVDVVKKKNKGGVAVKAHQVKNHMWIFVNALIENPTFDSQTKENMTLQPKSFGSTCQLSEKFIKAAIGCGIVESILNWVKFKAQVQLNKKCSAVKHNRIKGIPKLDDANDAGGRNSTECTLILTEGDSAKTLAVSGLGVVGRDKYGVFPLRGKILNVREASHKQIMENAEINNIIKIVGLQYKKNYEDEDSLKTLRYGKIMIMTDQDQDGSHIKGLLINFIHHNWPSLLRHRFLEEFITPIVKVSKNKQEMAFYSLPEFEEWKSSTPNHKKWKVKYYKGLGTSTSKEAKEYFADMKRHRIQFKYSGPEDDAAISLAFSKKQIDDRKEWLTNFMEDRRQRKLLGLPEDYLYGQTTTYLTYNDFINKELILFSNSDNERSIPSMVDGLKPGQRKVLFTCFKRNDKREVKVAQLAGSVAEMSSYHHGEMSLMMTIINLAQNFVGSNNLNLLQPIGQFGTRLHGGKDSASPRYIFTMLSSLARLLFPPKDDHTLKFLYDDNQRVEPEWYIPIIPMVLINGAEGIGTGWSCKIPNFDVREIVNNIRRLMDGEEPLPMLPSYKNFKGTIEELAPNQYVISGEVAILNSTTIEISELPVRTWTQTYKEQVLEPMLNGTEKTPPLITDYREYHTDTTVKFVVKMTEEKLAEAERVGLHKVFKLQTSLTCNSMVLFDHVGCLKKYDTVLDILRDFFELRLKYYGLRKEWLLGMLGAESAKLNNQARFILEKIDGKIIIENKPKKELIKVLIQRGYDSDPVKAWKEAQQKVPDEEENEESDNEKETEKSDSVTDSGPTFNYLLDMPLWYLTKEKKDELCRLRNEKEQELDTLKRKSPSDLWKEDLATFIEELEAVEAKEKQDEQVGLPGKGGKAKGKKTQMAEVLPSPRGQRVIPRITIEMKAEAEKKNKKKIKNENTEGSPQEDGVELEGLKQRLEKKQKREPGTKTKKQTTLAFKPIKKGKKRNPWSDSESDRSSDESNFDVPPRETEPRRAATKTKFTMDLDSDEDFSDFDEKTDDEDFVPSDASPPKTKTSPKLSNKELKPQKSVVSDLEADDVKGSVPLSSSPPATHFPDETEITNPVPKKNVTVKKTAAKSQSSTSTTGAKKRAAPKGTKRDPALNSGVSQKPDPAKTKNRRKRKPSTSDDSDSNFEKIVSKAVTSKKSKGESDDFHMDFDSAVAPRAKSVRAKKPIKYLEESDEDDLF

Usually half-life stands for the time in which the quantity being followed falls by half. Turning to `O=C(Nc1cccc(OC(F)(F)F)c1)c1c(O)n(-c2ccccc2)c(=S)n(-c2ccccc2)c1=O`, the result in data set [1] was Active. Also, the half-life is more than 2 h in data set [2] and more than 1 h in data set [3]. Moreover, the Kinetic_solubility in data set [4] was 224 µM. For the same compound, the concentration at 6 h in data set [5] worked out at 400 ng/mL. For the same compound, in data set [6], the concentration at 1 h amounted to 400 ng/mL.

Consider `O=C(Nc1cccc(OC(F)F)c1)c1c(O)n(-c2ccccc2)c(=S)n(-c2ccccc2)c1=O`, for which the result in data set [1] was Active. Moreover, the half-life in data set [2] was more than 2 h; in data set [3], more than 1 h. The compound also yielded a Kinetic_solubility in data set [4] of 208 µM.

Turning to `CC(F)(F)c1cccc(NC(=O)c2c(O)n(-c3ccccc3)c(=S)n(-c3ccccc3)c2=O)c1`, the half-life in data set [2] was more than 2 h; in data set [3] it was more than 1 h.

With `COc1cccc(CCNC(=O)c2c(O)n(-c3ccccc3)c(=S)n(-c3ccccc3)c2=O)c1`, the half-life in data set [2] is more than 2 h; in data set [3] it was more than 1 h.

For the compound `O=C(Nc1cccc(C(F)F)c1)c1c(O)n(-c2ccccc2)c(=S)n(-c2ccccc2)c1=O`, the outcome in data set [1] was Active. The half-life in data set [2] is more than 2 h; in data set [3] it was more than 1 h. Further, the Kinetic_solubility in data set [4] worked out at 238 µM.

For orientation: IC50 means the concentration needed to halve the response being measured. In data set [7], `O=C1NC(=S)NC(=O)C1C(=O)Nc1ccccc1` [MERBARONE] came in with an IC50 of 40 µM.

For the compound `CC(C)Oc1cccc(NC(=O)c2c(O)n(-c3ccccc3)c(=S)n(-c3ccccc3)c2=O)c1`, the half-life is more than 2 h in data set [2] and more than 1 h in data set [3].
